Values after ≈ are worked out from the molar mass of the structure shown.
What was measured:
Format in all cases: functional
Staphylococcus aureus [1] = assay: Antibacterial activity against erythromycin-susceptible Staphylococcus aureus ATCC 25923 incubated for 24 hrs by broth dilution method; conditions: ATCC 25923, 24 h
Outline: (§1)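 CLSI broth microdilution in cation-adjusted Mueller-Hinton broth. Twofold dilutions spanned 0.25–128 or 0.5–256 µg/mL, with CAM and AZM as controls. Log-phase bacteria were added and incubated 24 h at 37 °C. MIC was read by turbidity as the concentration of the last clear well.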

Streptococcus pyogenes [2] = assay: Antibacterial activity against erythromycin-susceptible Streptococcus pyogenes 1 clinical isolate incubated for 24 hrs by broth dilution method; outline: as §1
Escherichia coli = assay: Antibacterial activity against penicillin-susceptible Escherichia coli ATCC 25922 incubated for 24 hrs by broth dilution method; conditions: ATCC 25922, 24 h; outline: as §1
Pseudomonas aeruginosa = assay: Antibacterial activity against penicillin-susceptible Pseudomonas aeruginosa ATCC 27853 incubated for 24 hrs by broth dilution method; conditions: ATCC 27853, 24 h; outline: as §1
Bacillus subtilis = assay: Antibacterial activity against penicillin-susceptible Bacillus subtilis ATCC 9372 incubated for 24 hrs by broth dilution method; conditions: ATCC 9372, 24 h; outline: as §1
Staphylococcus aureus [3] = assay: Antibacterial activity against penicillin-resistant Staphylococcus aureus ATCC 31007 incubated for 24 hrs by broth dilution method; conditions: ATCC 31007, 24 h
Staphylococcus aureus [4] = assay: Antibacterial activity against methicillin-resistant Staphylococcus aureus ATCC 43300 incubated for 24 hrs by broth dilution method; conditions: ATCC 43300, 24 h
Streptococcus pneumoniae [5] = assay: Antibacterial activity against erythromycin-resistant Streptococcus pneumoniae B1 expressing the ermB incubated for 24 hrs by broth dilution method
Streptococcus pneumoniae [6] = assay: Antibacterial activity against erythromycin-resistant Streptococcus pneumoniae AB11 expressing the ermB and mefA incubated for 24 hrs by broth dilution method
Streptococcus pyogenes [7] = assay: Antibacterial activity against erythromycin-resistant Streptococcus pyogenes 2 clinical isolate incubated for 24 hrs by broth dilution method
Staphylococcus aureus [8] = assay: Bactericidal activity against erythromycin-susceptible Staphylococcus aureus ATCC 25923 incubated for 24 hrs followed by re-plating on tryptic soy agar plates for 24 hrs by broth microdilution assay; conditions: ATCC 25923, 24 h
Outline: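 Built on the broth microdilution MIC set-up (CAMH, 24 h, 37 °C). After 24 h, contents of clear wells were plated on tryptic soy agar and incubated 24 h at 37 °C. MBC was taken as the lowest concentration giving no colonies.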

Streptococcus pneumoniae [9] = assay: Bactericidal activity against erythromycin-resistant Streptococcus pneumoniae AB11 expressing the ermB and mefA incubated for 24 hrs followed by re-plating on tryptic soy agar plates for 24 hrs by broth microdilution assay
Outline: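 Follows the 24 h, 37 °C CAMH broth microdilution MIC plate; contents of clear wells plated onto tryptic soy agar and incubated 24 h at 37 °C; MBC taken as the lowest concentration giving no colonies.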

Staphylococcus aureus [10] = assay: Ratio of MBC to MIC for erythromycin-susceptible Staphylococcus aureus ATCC 25923
Streptococcus pneumoniae [11] = assay: Ratio of MBC to MIC for erythromycin-resistant Streptococcus pneumoniae AB11 expressing the ermB and mefA

CCCCc1ccc(-c2cn(C[C@@H]3COC(=O)[C@H](C)[C@@H](O[C@H]4C[C@@](C)(OC)[C@@H](O)[C@H](C)O4)[C@H](C)[C@@H](O[C@@H]4O[C@H](C)C[C@H](N(C)C)[C@H]4O)[C@](C)(OC)C[C@@H](C)[C@H](O)[C@H](C)CN3C)nn2)cc1
MIC (Staphylococcus aureus [1]): 128 µg/mL (≈ 139 µM)
MIC (Streptococcus pyogenes [2]): 16 µg/mL (≈ 17.4 µM)
MIC (Escherichia coli): 128 µg/mL (≈ 139 µM)
MIC (Pseudomonas aeruginosa): > 128 µg/mL
MIC (Bacillus subtilis): 32 µg/mL (≈ 34.8 µM)
MIC (Staphylococcus aureus [3]): 64 µg/mL (≈ 69.7 µM)
MIC (Staphylococcus aureus [4]): 128 µg/mL (≈ 139 µM)
MIC (Streptococcus pneumoniae [5]): 64 µg/mL (≈ 69.7 µM)
MIC (Streptococcus pneumoniae [6]): 64 µg/mL (≈ 69.7 µM)
MIC (Streptococcus pyogenes [7]): 16 µg/mL (≈ 17.4 µM)

CO[C@]1(C)C[C@@H](C)[C@H](O)[C@H](C)CN(C)C[C@@H](COCc2cn(-c3ccc(SC)cc3)nn2)OC(=O)[C@H](C)[C@@H](O[C@H]2C[C@@](C)(OC)[C@@H](O)[C@H](C)O2)[C@H](C)[C@H]1O[C@@H]1O[C@H](C)C[C@H](N(C)C)[C@H]1O
MIC (Staphylococcus aureus [1]): 4 µg/mL (≈ 4.26 µM)
MIC (Streptococcus pyogenes [2]): 4 µg/mL (≈ 4.26 µM)
MIC (Escherichia coli): 128 µg/mL (≈ 136 µM)
MIC (Pseudomonas aeruginosa): 128 µg/mL (≈ 136 µM)
MIC (Bacillus subtilis): 2 µg/mL (≈ 2.13 µM)
MIC (Staphylococcus aureus [3]): 128 µg/mL (≈ 136 µM)
MIC (Staphylococcus aureus [4]): 64 µg/mL (≈ 68.2 µM)
MIC (Streptococcus pneumoniae [5]): 64 µg/mL (≈ 68.2 µM)
MIC (Streptococcus pneumoniae [6]): 32 µg/mL (≈ 34.1 µM)
MIC (Streptococcus pyogenes [7]): 32 µg/mL (≈ 34.1 µM)

CO[C@]1(C)C[C@@H](C)[C@H](O)[C@H](C)CN(C)C[C@@H](Cn2cc(-c3ccc(F)cc3)nn2)OC(=O)[C@H](C)[C@@H](O[C@H]2C[C@@](C)(OC)[C@@H](O)[C@H](C)O2)[C@H](C)[C@H]1O[C@@H]1O[C@H](C)C[C@H](N(C)C)[C@H]1O
MIC (Staphylococcus aureus [1]): 0.5 µg/mL (≈ 0.568 µM)
MIC (Streptococcus pyogenes [2]): 0.25 µg/mL (≈ 0.284 µM)
MIC (Escherichia coli): 32 µg/mL (≈ 36.4 µM)
MIC (Pseudomonas aeruginosa): 32 µg/mL (≈ 36.4 µM)
MIC (Bacillus subtilis): 0.5 µg/mL (≈ 0.568 µM)
MIC (Staphylococcus aureus [3]): 128 µg/mL (≈ 145 µM)
MIC (Staphylococcus aureus [4]): 128 µg/mL (≈ 145 µM)
MIC (Streptococcus pneumoniae [5]): 64 µg/mL (≈ 72.7 µM)
MIC (Streptococcus pneumoniae [6]): 16 µg/mL (≈ 18.2 µM)
MIC (Streptococcus pyogenes [7]): 64 µg/mL (≈ 72.7 µM)

CC[C@H]1OC(=O)[C@H](C)[C@@H](O[C@H]2C[C@@](C)(OC)[C@@H](O)[C@H](C)O2)[C@H](C)[C@@H](O[C@@H]2O[C@H](C)C[C@H](N(C)C)[C@H]2O)[C@](C)(OC)C[C@@H](C)C(=O)[C@H](C)[C@@H](O)[C@]1(C)O [CLARITHROMYCIN]
MIC (Staphylococcus aureus [1]): ≤ 0.25 µg/mL
MIC (Streptococcus pyogenes [2]): ≤ 0.03 µg/mL
MIC (Escherichia coli): 128 µg/mL (≈ 171 µM)
MIC (Pseudomonas aeruginosa): 32 µg/mL (≈ 42.8 µM)
MIC (Bacillus subtilis): ≤ 0.25 µg/mL
MIC (Staphylococcus aureus [3]): > 256 µg/mL
MIC (Staphylococcus aureus [4]): > 256 µg/mL
MIC (Streptococcus pneumoniae [5]): > 256 µg/mL
MIC (Streptococcus pneumoniae [6]): 128 µg/mL (≈ 171 µM)
MIC (Streptococcus pyogenes [7]): 256 µg/mL (≈ 342 µM)
MBC (Staphylococcus aureus [8]): 128 µg/mL (≈ 171 µM)
MBC (Streptococcus pneumoniae [9]): 128 µg/mL (≈ 171 µM)
Ratio (Staphylococcus aureus [10]): >512
Ratio (Streptococcus pneumoniae [11]): 1

CO[C@]1(C)C[C@@H](C)[C@H](O)[C@H](C)CN(C)[C@@H](Cn2cc(-c3ccc(F)cc3)nn2)COC(=O)[C@H](C)[C@@H](O[C@H]2C[C@@](C)(OC)[C@@H](O)[C@H](C)O2)[C@H](C)[C@H]1O[C@@H]1O[C@H](C)C[C@H](N(C)C)[C@H]1O
MIC (Staphylococcus aureus [1]): 64 µg/mL (≈ 72.7 µM)
MIC (Streptococcus pyogenes [2]): 16 µg/mL (≈ 18.2 µM)
MIC (Escherichia coli): > 128 µg/mL
MIC (Pseudomonas aeruginosa): > 128 µg/mL
MIC (Bacillus subtilis): 32 µg/mL (≈ 36.4 µM)
MIC (Staphylococcus aureus [3]): 128 µg/mL (≈ 145 µM)
MIC (Staphylococcus aureus [4]): 128 µg/mL (≈ 145 µM)
MIC (Streptococcus pneumoniae [5]): 256 µg/mL (≈ 291 µM)
MIC (Streptococcus pneumoniae [6]): 128 µg/mL (≈ 145 µM)
MIC (Streptococcus pyogenes [7]): 128 µg/mL (≈ 145 µM)

COc1ccc(-c2cn(C[C@H]3COC(=O)[C@H](C)[C@@H](O[C@H]4C[C@@](C)(OC)[C@@H](O)[C@H](C)O4)[C@H](C)[C@@H](O[C@@H]4O[C@H](C)C[C@H](N(C)C)[C@H]4O)[C@](C)(OC)C[C@@H](C)[C@H](O)[C@H](C)CN3C)nn2)cc1
MIC (Staphylococcus aureus [1]): 64 µg/mL (≈ 71.7 µM)
MIC (Streptococcus pyogenes [2]): 4 µg/mL (≈ 4.48 µM)
MIC (Escherichia coli): > 128 µg/mL
MIC (Pseudomonas aeruginosa): > 128 µg/mL
MIC (Bacillus subtilis): 32 µg/mL (≈ 35.9 µM)
MIC (Staphylococcus aureus [3]): 256 µg/mL (≈ 287 µM)
MIC (Staphylococcus aureus [4]): 256 µg/mL (≈ 287 µM)
MIC (Streptococcus pneumoniae [5]): 256 µg/mL (≈ 287 µM)
MIC (Streptococcus pneumoniae [6]): 64 µg/mL (≈ 71.7 µM)
MIC (Streptococcus pyogenes [7]): 256 µg/mL (≈ 287 µM)

— ChEMBL document CHEMBL4334458, “Design, synthesis and antibacterial evaluation of novel 15-membered 11a-azahomoclarithromycin derivatives with the 1, 2, 3-triazole side chain” (Eur J Med Chem, 2019)
